Screens: PubChem BioAssay, several laboratories
Most compounds without a hit are left out; they make up all but 4.8% or so of the library.
Efflux pump inh – blocks antifungal efflux pumps in multiplex yeast assay; S. cerevisiae Candida pump triplex, Nile Red efflux; inhibition, % at 10 µM; AID 485275; 0.44% of 330,000 active;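 active means plate passing quality check with inhibition over a set limit, or well fluorescence over plate mean plus 4 SD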;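 further: Nile Red retained in pooled yeast measured as flow cytometry median fluorescence; 0% = buffer negative control and 100% = Enniatin B positive control; higher means more Nile Red kept so more efflux inhibition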
WT yeast gro inh – growth inhibition of WT yeast, mitochondrial fusion screen. inhibition, % at 10 µM. AID 1362. 2.1% of 190,000 active. mitochondrial fusion phenotypic screen, WT strain; in the data active means inhibition above about 58%; tested in S. cerevisiae
CSC inhib – blocks cancer stem cells; cancer stem cell-like cells viability, luminescence; inhibition, % at 7.5 µM; 1.1% of 300,000 active; AID 2717; in the data active means inhibition above about 75%; inconclusive means no clear call, values can overlap the other calls; tested in HMLE shEcad cells
T cruzi inh – blocks replication of Trypanosoma cruzi | inhibition, % (no concentration beside the values) | AID 1885 | 1.4% of 300,000 active | T. cruzi beta-gal in NIH3T3, luminescence, 90 h;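 active means mean inhibition across valid replicates above about 55%, limit read from the data; inconclusive means mean below that limit but half or more replicates reach it; inactive means mean below it, under half of replicates reach it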;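 further: signal also drops with host cell toxicity which is not excluded here; 0% = plate median of DMSO wells and 100% = zero luminescence signal; higher percent means less beta-gal luminescence so fewer parasites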
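Read-out: Parasite load inhibition, % | Test system: Mouse NIH/3T3 fibroblasts infected with β-gal-expressing T. cruzi Tulahuen C4 | Amount: 5,000 cells/well | Medium: DMEM, 2% fetal bovine serum | Signal: GalScreen β-gal luminescence, detergent lysis, 60 min | Timing: 3 h attach, ≥90 h co-culture | Also added: Tulahuen C4 trypomastigotes, 5000/well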
SUMO Mot1 rescue – SUMOylation pathway inhibition by Mot1-301 growth rescue; AID 2716; 1% of 320,000 active; S. cerevisiae Mot1-301 growth rescue, ATP luminescence, 38.5C; percent above DMSO median, 100 means doubled; growth rescue, % at 18.8 µM;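 active means every valid replicate shows activation above 250% relative to neutral control wells; inactive means the rest, any valid replicate at or below 250%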;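 further: OY570 slx delta 5 strain wells were the positive control but not used for scaling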
Beta apoptosis – blocks beta cell apoptosis; INS-1E cytokine-induced death, ATP luminescence, 48 h; percent of positive-control rescue, neutral wells zero; protection from apoptosis, % (no concentration beside the values); 0.8% of 300,000 active;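 active means Every replicate reaches about 75%, or at least half do and their mean reaches it too, limit read from the data; inconclusive means At least half of replicates reach the limit but their mean does not; inactive means Under half of replicates reach the limit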;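 further: 0% = cytokine-treated negative control wells and 100% = positive control rescue; higher means more ATP so stronger rescue from cytokine killing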
An asterisk follows results filed as active; i = inactive; ? = inconclusive; nt = no result given.

SMILES	Efflux pump inh	WT yeast gro inh	CSC inhib	T cruzi inh	SUMO Mot1 rescue	Beta apoptosis
CCOc1ccc(NC(=S)N(CCc2c(C)[nH]c3ccc(C)cc23)Cc2cccnc2)cc1	0	5	-4	49	-1	0
O=c1ccsn1Cc1ccccc1	0	7	-5	67*	-49	9
O=C(CCN1C(=O)/C(=C/c2ccccc2F)SC1=S)NCCCn1ccnc1	1	nt	12	-9	-12	nt
COc1cc(CNCCCN2CCOCC2)cc(Br)c1OCc1ccc(Cl)cc1	0	84	-9	59*	228	19
COc1ccccc1C(c1c(N)n(C)c(=O)n(C)c1=O)C(C)[N+](=O)[O-] (configuration not stated)	0	nt	9	-18	27	-2
CCOC(=O)C(=O)NN=C(c1ccccc1)c1ccccc1	0	nt	-4	1	353	-5
CCCCNC(=O)/C(=C\c1ccc([N+](=O)[O-])o1)NC(=O)c1ccccc1	0	6	0	63*	15	2
O=C(c1ccccc1)c1ccc2nc(-c3ccc(NC(=O)c4ccccc4Br)cc3)[nH]c2c1	0	-27	nt	60*	-5	nt
COc1cc(C(=O)NCc2nnc(SCC(=O)NC3CCCCC3)o2)cc(OC)c1OC	0	nt	-14	0	9	1
Cc1nc(C(=O)N2CCCC(Nc3ccc(C)c(C)c3)C2)cs1 (configuration not stated)	0	nt	-9	1	0	-2
Cc1ccc(C(=O)N/N=C\c2ccc(-c3ccc(Cl)c(Cl)c3)o2)cn1	0	nt	76*	6	51	8
O=C1C(=O)c2ccccc2C([O-])=C1[n+]1ccccc1	0	nt	nt	-10	11	-5
N=C1S/C(=C\c2ccccc2F)C(=O)N1c1ccc(F)cc1	0	-11	-2	-4	4	-3
CC(C)(C)C1CCC(OCC(O)CN2CCN(Cc3ccccc3)CC2)CC1 (configuration not stated)	0	-28	64	57*	102	1
CCCCc1ccc(-c2nc(NC(=O)C3C4CCC(O4)C3C(=O)O)sc2C)cc1 (configuration not stated)	0	88*	2	-5	-12	-3
CN(C)CCN(C(=O)c1ccc(S(=O)(=O)N(C)C)cc1)c1nc2cc3c(cc2s1)OCCO3	0	1	-30	61*	-17	-8
COc1ccccc1NC(=O)CSc1nnc(Cc2cccn2C)n1CCc1ccccc1	0	-6	-2	13	22	2
Cc1ccccc1CS(=O)(=O)c1nnc([C@H](Cc2ccccc2)NC(=O)OC(C)(C)C)o1	0	46	99*	-26	-29	93*
CN1CCN(c2ncnc3sc(-c4ccccc4)cc23)CC1	0	-3	8	74*	0	3
CCOC(=O)c1ccc(NC(=O)c2nc[nH]c2C(=O)NC)cc1	0	nt	19	-14	-1	-6
Cc1sc(NC(=O)c2ccco2)c(C(c2cccnc2)N2CCN(c3ccc(F)cc3)CC2)c1C (configuration not stated)	0	56	24	57*	29	29
CCOc1ccccc1-c1cc(-c2n[nH]c(=S)n2CC)c2ccccc2n1	0	5	-18	21	-11	7
CCOc1ccc(NC(=S)NN(C)C(=S)Nc2ccc(OCC)cc2)cc1	-5	65*	14	14	28	3
COCCn1c(N)c(C(=O)c2cccc(S(=O)(=O)N3CCCCCC3)c2)c(=O)[nH]c1=O	0	nt	nt	nt	-10	-2
O=C(c1ccc(-c2ccccc2)c(F)c1)C1CCCN(CCCn2cccn2)C1 (configuration not stated)	0	nt	48	45	201	4
SMILES	Efflux pump inh	WT yeast gro inh	CSC inhib	T cruzi inh	SUMO Mot1 rescue	Beta apoptosis
CCN(CC)c1ccc(/C=N/NC(=O)c2cccc(S(=O)(=O)Nc3ccccc3OC)c2)c(O)c1	0	39	108*	27	-13	91*
COc1cccc(CN(C)c2nc(-c3cccs3)nc3ccccc23)c1	0	66*	50	9	i	11
COc1ccc(-c2nc(N)nc(C)c2Oc2ccccc2Br)c(O)c1	0	83*	83*	nt	-16	-11
CC1=C(C(=O)Nc2ccccc2)C(c2ccc(C)cc2)N=C(Nc2nc3ccccc3o2)N1 (configuration not stated)	0	15	-9	57*	-15	32
CC1(C)C2CCC1(C)C(OC(=O)CNc1ccccc1)C2 (configuration not stated)	0	nt	-1	-2	13	5
COc1cccc(NC(=S)N/N=C2\CC3CCC2(C)C3(C)C)c1 (configuration not stated)	0	71*	-9	19	11	18
CC(Sc1nnc(Cc2ccccc2)o1)C(=O)Nc1ccccc1[N+](=O)[O-] (configuration not stated)	0	nt	-7	nt	-7	-2
O=C1C=C(N2CCOCC2)c2ccccc2C1=O	0	nt	21	-33	-2	104*
Cc1c(C(=O)N2CCN(Cc3ccccc3)CC2)oc2c1C(=O)CC(C)(C)C2	0	nt	33	-1	19	-5
COc1ccc(N2CCN(C(=O)c3sc4ncn(CC(=O)N5CCCCC5C)c(=O)c4c3C)CC2)cc1 (configuration not stated)	0	nt	-8	6	300	-8
Cc1ccc(S(=O)(=O)N[C@H](C(=O)OCC(=O)N2N=C(c3ccc(Cl)cc3)CC2c2ccco2)C(C)C)cc1 (some centres not stated)	0	28	-19	27	2	3
O=C(/C=C\c1ccccc1)NCC(=O)N/N=C/c1ccc(O)cc1O	1	nt	104*	4	0	9
O=C1CC(NS(=O)(=O)c2ccccc2F)CN1c1ccc2c(c1)OCCO2 (configuration not stated)	0	nt	-9	4	-2	nt
COc1cccc2c1C(=O)c1c(O)c3c(c(O)c1C2=O)C[C@@](O)(C(=O)CO)C[C@@H]3O[C@H]1C[C@H](N)[C@H](O)[C@H](C)O1	0	59*	43	51	-37	32
COc1ccc(NC(=S)N2CCN(c3ccccn3)CC2)cc1OC	0	-10	-16	-3	3	4
CCOC(=O)C1=C(C)OC(N)=C(C#N)C1c1ccc(C)s1 (configuration not stated)	0	-6	4	-12	515*	0
O=C(COC(=O)c1cc(-c2cccc(Br)c2)nc2ccccc12)NCC1CCCO1 (configuration not stated)	0	71*	5	3	-4	0
CCN(CC)CCNC(=O)Cn1nc(-c2ccccc2)c2ccccc2c1=O	0	3	-4	-6	5	-1
O=C(COc1ccccc1F)Nc1cc(S(=O)(=O)Nc2cccc(Cl)c2)ccc1O	0	nt	nt	nt	8	-4
Cc1cccc(NC(=S)NC(C)CCc2ccccc2)c1 (configuration not stated)	0	74*	nt	5	222	nt
Cc1nn(-c2cc(N3CCCCCC3)ccc2[N+](=O)[O-])c(=O)c2ccccc12	0	4	-8	25	29	-8
CCc1cccc(CC)c1-n1c(SCC(=O)N2CCCc3ccccc32)nc(O)cc1=O	0	nt	-26	nt	-5	-11
COc1ccccc1-n1cc2c([N+](=O)[O-])cc([N+](=O)[O-])cc2n1	0	nt	3	-13	10	-11
CC(C)COc1cccc(-c2cc(C(=O)Nc3ccon3)c3ccccc3n2)c1	0	nt	nt	21	-9	8
Cc1ccc([N+](=O)[O-])cc1NC(=S)NC(=O)CC(C)(C)C	0	68*	-3	0	192	1
CC(=O)c1c(C)[nH]c(C(=O)NNC(=O)c2ccc(Br)cc2)c1C	0	nt	-2	nt	-25	3
